Data taken from ChEMBL document CHEMBL1629579, “Correlating echinocandin MIC and kinetic inhibition of fks1 mutant glucan synthases for Candida albicans: implications for interpretive breakpoints” (Antimicrob Agents Chemother, 2009).
Converted amounts (≈) assume the structure as drawn. Numbered stars: 1 amine (or outer) side, 2 acyl side, 3 side chain; on linkers, the order of the positions; unused ones are H or OH. Bridge positions count the residues as written; N and C are the ends. Square brackets hold non-standard residues; d marks the D form. Peptide text beside a SMILES is read from it. * marks the point of attachment. pTerphenylCO(4''-OnC5H11) = CCCCCOc1ccc(-c2ccc(-c3ccc(C(=O)*)cc3)cc2)cc1; Orn(4R-OH,5R-OH) = O=C([C@H](C[C@@H](O)[C@@H](O)N[*:3])N[*:1])[*:2]; hTyr(3S-OH,4S-OH) = N[C@H](C(=O)O)[C@H](O)[C@@H](O)c1ccc(O)cc1; Pro(3S-OH,4S-Me) = C[C@H]1CN[C@H](C(=O)O)[C@H]1O; Hyp = O=C(O)[C@@H]1C[C@@H](O)CN1

Experiments:
Candida albicans [1] = experiment: Activity at Candida albicans 3107 1,3-beta-D-glucan synthase subunit FKS1p
Summary of the method: (§1)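 Glucan synthase from cells grown at 37°C with vigorous shaking to early stationary phase in YPD. Membrane enzyme enriched by product entrapment. Serial echinocandin dilutions; ANF controls held 1% DMSO. Reaction started by adding enzyme, run 60 min at 25°C in a filtration polymerization assay, stopped on ice. IC50 from a variable-slope sigmoidal fit; means of three repetitions on separate days.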

Candida albicans [2] = experiment: Antimicrobial activity against Candida albicans 36082 by M27-A3 method in presence of 50% human serum; format: functional
Summary of the method: (§2)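 Broth microdilution per CLSI M27-A3 in RPMI 1640, done in triplicate on three separate days. Each strain was tested with and without 50% human serum. C. krusei ATCC 6258 and C. parapsilosis ATCC 22019 served as QC strains. Arithmetic means are reported, and geometric means were used for comparison.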

[3] = Inhibition of Candida albicans SC5314 1,3-beta-D-glucan synthase subunit FKS1p
Summary of the method: (§3)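 Enzyme is product-entrapped 1,3-β-D-glucan synthase, enriched from membranes of each strain grown at 37°C with shaking in YPD broth to early stationary phase. Filtration polymerization assay uses [3H]UDPG, started by adding enzyme and run 60 min at 25°C. Echinocandins are added as serial dilutions, with 1% DMSO controls for anidulafungin. IC50 is from a variable-slope sigmoidal fit; values are triplicate arithmetic means.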

Candida albicans [4] = experiment: Antimicrobial activity against Candida albicans 194 harboring FKS1 C1934T/G4082R mutant gene and FKS1 hotspot1 S645F mutant gene and FKS1 hotspot2 R1361R/H mutant gene by M27-A3 method; format: functional; summary of the method: as §2
Candida albicans [5] = experiment: Activity at Candida albicans 121 1,3-beta-D-glucan synthase subunit FKS1p G4082A mutant
Summary of the method: (§4)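 Product-entrapped 1,3-β-D-glucan synthase from cells grown in YPD at 37°C to early stationary phase. Wells held 50 mM HEPES pH 7.5, 10% glycerol, 1.5 mg/ml BSA, 25 mM KF, 1 mM EDTA, 25 μM GTP-γ-S, 1 μg enzyme and [3H]UDPG (0.015–2 mM). Reactions ran 60 min at 25°C. Vmax and Km came from Lineweaver-Burke plots, in triplicate.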

Candida albicans [6] = experiment: Antimicrobial activity against Candida albicans 1002 by M27-A3 method; format: functional
Summary of the method: (§5)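 Broth microdilution per CLSI M27-A3 in RPMI 1640, with and without 50% human serum, in triplicate. C. krusei ATCC 6258 and C. parapsilosis ATCC 22019 served as quality-control strains. MIC reported as arithmetic mean of three repetitions on separate days.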

Candida albicans [7] = experiment: Antimicrobial activity against Candida albicans A15 harboring FKS1 T1933Y mutant gene and FKS1 hotspot1 S645S/P mutant gene by M27-A3 method; format: functional; summary of the method: as §2
Candida albicans [8] = experiment: Antimicrobial activity against Candida albicans 5415 harboring FKS1 T1933C mutant gene and FKS1 hotspot1 S645P mutant gene by M27-A3 method; format: functional; summary of the method: as §2
Candida albicans [9] = experiment: Antimicrobial activity against Candida albicans 3107 by M27-A3 method; format: functional; summary of the method: as §2
[10] = Inhibition of Candida albicans 90 1,3-beta-D-glucan synthase subunit FKS1p G4082R mutant; summary of the method: as §3
Candida albicans [11] = experiment: Antimicrobial activity against Candida albicans 2762 harboring FKS1 T1922C mutant gene and FKS1 hotspot1 F641S mutant gene by M27-A3 method; format: functional; summary of the method: as §2
Candida albicans [12] = experiment: Antimicrobial activity against Candida albicans 121 harboring FKS1 G4082A mutant gene and FKS1 hotspot2 R1361H mutant gene by M27-A3 method; format: functional; summary of the method: as §2
Candida albicans [13] = experiment: Activity at Candida albicans 119 1,3-beta-D-glucan synthase subunit FKS1p T1921C mutant; summary of the method: as §4
Candida albicans [14] = experiment: Antimicrobial activity against Candida albicans 122 harboring FKS1 C1946A mutant gene and FKS1 hotspot1 P649H mutant gene by M27-A3 method; format: functional; summary of the method: as §2
Candida albicans [15] = experiment: Antimicrobial activity against Candida albicans 85 harboring FKS1 C1934T mutant gene and FKS1 hotspot1 S645F mutant gene by M27-A3 method; format: functional; summary of the method: as §2
Candida albicans [16] = experiment: Antimicrobial activity against Candida albicans 149 harboring FKS1 G1942T mutant gene and FKS1 hotspot1 D648Y mutant gene by M27-A3 method; format: functional; summary of the method: as §2
Candida albicans [17] = experiment: Activity at Candida albicans 122 1,3-beta-D-glucan synthase subunit FKS1p C1946A mutant; summary of the method: as §4
[18] = Inhibition of Candida albicans 3795 1,3-beta-D-glucan synthase subunit FKS1p; summary of the method: as §3
[19] = Inhibition of Candida albicans 85 1,3-beta-D-glucan synthase subunit FKS1p C1934T mutant; summary of the method: as §3
Candida albicans [20] = experiment: Activity at Candida albicans 90 1,3-beta-D-glucan synthase subunit FKS1p G4082R mutant; summary of the method: as §4
Candida albicans [21] = experiment: Antimicrobial activity against Candida albicans 36082 by M27-A3 method; format: functional; summary of the method: as §5
[22] = Inhibition of Candida albicans 89 1,3-beta-D-glucan synthase subunit FKS1p C1934A mutant; summary of the method: as §3
Candida albicans [23] = experiment: Antimicrobial activity against Candida albicans 3795 by M27-A3 method; format: functional; summary of the method: as §5
Candida albicans [24] = experiment: Antimicrobial activity against Candida albicans 149 harboring FKS1 G1942T mutant gene and FKS1 hotspot1 D648Y mutant gene by M27-A3 method in presence of 50% human serum; format: functional; summary of the method: as §2
[25] = Inhibition of Candida albicans 205 1,3-beta-D-glucan synthase subunit FKS1p T1933C mutant; summary of the method: as §3
Candida albicans [26] = experiment: Antimicrobial activity against Candida albicans 2762 harboring FKS1 T1922C mutant gene and FKS1 hotspot1 F641S mutant gene by M27-A3 method in presence of 50% human serum; format: functional; summary of the method: as §2
Candida albicans [27] = experiment: Antimicrobial activity against Candida albicans A15-10 harboring FKS1 T1933C mutant gene and FKS1 hotspot1 S645P mutant by M27-A3 method in presence of 50% human serum; format: functional; summary of the method: as §2
[28] = Inhibition of Candida albicans 119 1,3-beta-D-glucan synthase subunit FKS1p T1921C mutant
Summary of the method: (§6)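 Product-entrapped glucan synthase from YPD-grown cells (37°C, early stationary phase) in a filtration polymerization assay with [3H]UDPG. Echinocandin serial dilutions were added, with 1% DMSO in controls for anidulafungin. Reactions were started with enzyme, run 60 min at 25°C and stopped on ice. IC50 came from a variable-slope sigmoidal fit, in triplicate.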

Candida albicans [29] = experiment: Activity at Candida albicans 85 1,3-beta-D-glucan synthase subunit FKS1p C1934T mutant; summary of the method: as §4
Candida albicans [30] = experiment: Activity at Candida albicans 90028 1,3-beta-D-glucan synthase subunit FKS1p; summary of the method: as §1
[31] = Inhibition of Candida albicans 1002 1,3-beta-D-glucan synthase subunit FKS1p; summary of the method: as §6
Candida albicans [32] = experiment: Antimicrobial activity against Candida albicans 177 harboring FKS1 T1922C mutant gene and FKS1 hotspot1 F641S mutant gene by M27-A3 method; format: functional; summary of the method: as §2

Question: For `CCCCCOc1ccc(-c2ccc(-c3ccc(C(=O)N[C@H]4C[C@@H](O)[C@@H](O)NC(=O)[C@@H]5[C@@H](O)[C@@H](C)CN5C(=O)[C@H]([C@@H](C)O)NC(=O)[C@H]([C@H](O)[C@@H](O)c5ccc(O)cc5)NC(=O)[C@@H]5C[C@@H](O)CN5C(=O)[C@H]([C@@H](C)O)NC4=O)cc3)cc2)cc1` [ANIDULAFUNGIN] ({pTerphenylCO(4''-OnC5H11)}-[Orn(4R-OH,5R-OH)]T[Hyp][hTyr(3S-OH,4S-OH)]T[Pro(3S-OH,4S-Me)]; lactam 1-C), which Km (Candida albicans [1]) is on record?
Answer: 102 µM

Question: And the Vmax (Candida albicans [1])?
Answer: 6.04 nmol/min

Question: And the MIC (Candida albicans [2])?
Answer: 0.12 µg/mL

Question: What about the IC50 [3] of the same compound?
Answer: 0.00089 µg/mL (≈ 0.000781 µM)

Question: What about the Ki [3] of the same compound?
Answer: 0.00133 µg/mL (≈ 0.00117 µM)

Question: And the MIC (Candida albicans [4])?
Answer: 4 µg/mL (≈ 3.51 µM)

Question: What about the Km (Candida albicans [5]) of the same compound?
Answer: 129 µM

Question: What about the Vmax (Candida albicans [5]) of the same compound?
Answer: 4.41 nmol/min

Question: And the MIC (Candida albicans [6])?
Answer: 0.06 µg/mL (≈ 0.0526 µM)

Question: And the MIC (Candida albicans [7])?
Answer: 0.5 µg/mL (≈ 0.438 µM)

Question: And the MIC (Candida albicans [8])?
Answer: 2 µg/mL (≈ 1.75 µM)

Question: And the MIC (Candida albicans [9])?
Answer: 0.03 µg/mL (≈ 0.0263 µM)

Question: What about the IC50 [10] of the same compound?
Answer: 0.0406 µg/mL (≈ 0.0356 µM)

Question: And the Ki [10]?
Answer: 0.0485 µg/mL (≈ 0.0425 µM)

Question: And the MIC (Candida albicans [11])?
Answer: 1 µg/mL (≈ 0.877 µM)

Question: What about the MIC (Candida albicans [12]) of the same compound?
Answer: 0.25 µg/mL (≈ 0.219 µM)

Question: And the Km (Candida albicans [13])?
Answer: 54 µM

Question: What about the Vmax (Candida albicans [13]) of the same compound?
Answer: 2.54 nmol/min

Question: What about the MIC (Candida albicans [14]) of the same compound?
Answer: 0.67 µg/mL (≈ 0.588 µM)

Question: And the MIC (Candida albicans [15])?
Answer: 2 µg/mL (≈ 1.75 µM)

Question: What about the MIC (Candida albicans [16]) of the same compound?
Answer: 0.83 µg/mL (≈ 0.728 µM)

Question: And the Km (Candida albicans [17])?
Answer: 152 µM

Question: And the Vmax (Candida albicans [17])?
Answer: 1.95 nmol/min

Question: What about the IC50 [18] of the same compound?
Answer: 0.00676 µg/mL (≈ 0.00593 µM)

Question: What about the Ki [18] of the same compound?
Answer: 0.0167 µg/mL (≈ 0.0146 µM)

Question: What about the IC50 [19] of the same compound?
Answer: 0.787 µg/mL (≈ 0.69 µM)

Question: And the Ki [19]?
Answer: 0.44593 µg/mL (≈ 0.391 µM)

Question: What about the Km (Candida albicans [20]) of the same compound?
Answer: 31 µM

Question: What about the Vmax (Candida albicans [20]) of the same compound?
Answer: 2.36 nmol/min

Question: And the MIC (Candida albicans [21])?
Answer: 0.03 µg/mL (≈ 0.0263 µM)

Question: And the IC50 [22]?
Answer: 2.739 µg/mL (≈ 2.4 µM)

Question: What about the Ki [22] of the same compound?
Answer: 1.16337 µg/mL (≈ 1.02 µM)

Question: And the MIC (Candida albicans [23])?
Answer: 0.06 µg/mL (≈ 0.0526 µM)

Question: And the MIC (Candida albicans [24])?
Answer: 4 µg/mL

Question: What about the IC50 [25] of the same compound?
Answer: 0.989 µg/mL (≈ 0.867 µM)

Question: What about the Ki [25] of the same compound?
Answer: 3.2231 µg/mL (≈ 2.83 µM)

Question: And the MIC (Candida albicans [26])?
Answer: 4 µg/mL

Question: And the MIC (Candida albicans [27])?
Answer: 8 µg/mL

Question: What about the IC50 [28] of the same compound?
Answer: 0.0113 µg/mL (≈ 0.00991 µM)

Question: What about the Ki [28] of the same compound?
Answer: 0.00677 µg/mL (≈ 0.00594 µM)

Question: And the Km (Candida albicans [29])?
Answer: 25 µM

Question: What about the Vmax (Candida albicans [29]) of the same compound?
Answer: 1.83 nmol/min

Question: What about the Km (Candida albicans [30]) of the same compound?
Answer: 67 µM

Question: And the Vmax (Candida albicans [30])?
Answer: 4.71 nmol/min

Question: What about the IC50 [31] of the same compound?
Answer: 0.00796 µg/mL (≈ 0.00698 µM)

Question: What about the Ki [31] of the same compound?
Answer: 0.00239 µg/mL (≈ 0.0021 µM)

Question: What about the MIC (Candida albicans [32]) of the same compound?
Answer: 0.83 µg/mL (≈ 0.728 µM)
